Laboratory results as given in ChEMBL document CHEMBL1123588, “Synthesis and antisecretory and antiulcer activities of derivatives and analogues of 2-(2-pyridyl)tetrahydrothiophene-2-carbothioamide” (1987).

How the values were obtained:
[1] = organism: Rattus norvegicus; test: Antisecretory activity against histamine stimulated gastric acid secretion in Shay rats expressed as ED50; assay type: functional; details: Stomach
Procedure, shortened: (§1)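 Histamine-stimulated Shay rats: females (OFA, 150–175 g, n=6/group), fasted 24 h. Oral dosing in 10% gum arabic, 1 h pre-histamine (100 mg/kg sc), promethazine 10 mg/kg ip pretreatment. Pylorus ligation under chloral hydrate; 2 h gastric juice titrated with 0.1 N NaOH. Lower doses tested when 30 mg/kg gave >80% inhibition; ED50 from regression line.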

[2] = tested on: Rattus norvegicus; test: Antisecretory activity against histamine stimulated gastric acid secretion in Shay rats by peroral administration of 30 mg /kg was determined: activity not statistically significant; assay type: functional; details: Stomach, po
Procedure, shortened: (§2)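 Female OFA rats, 150–175 g, six per group, fasted 24 h with water allowed. Dose given orally in 10% gum arabic (5 mL/kg) 1 h before histamine 100 mg/kg sc. Promethazine 10 mg/kg ip 30 min before histamine; pylorus ligated under chloral hydrate 30 min after. Juice collected 2 h, titrated with 0.1 N NaOH. Acid output compared with controls by Student's t test.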

[3] = tested on: Rattus norvegicus; test: Antiulcer activity against restraint-induced gastric erosions in rats, following 100 mg/kg p.o. administration.; assay type: functional, Stomach; details: route oral
Procedure, shortened: (§3)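 Restraint-stress erosions (Rossi): female OFA rats, 150–175 g, six per group, fasted 24 h. Oral dose in 10% gum arabic (5 mL/kg) 1 h before restraint in wire-netting cages. Rats killed 24 h later and gastric mucosal erosions assessed. A rat counted protected with no erosion; read-out is % protected rats.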

[4] = organism: Rattus norvegicus; test: Antisecretory activity against histamine stimulated gastric acid secretion in Shay rats expressed as ED50; value ranges from (0.1-2.2); assay type: functional; details: Stomach; procedure, shortened: as §1
[5] = tested on: Rattus norvegicus; test: Antiulcer activity by protection of restraint-induced gastric erosions in rats, by using the technique of Rossi was determined at peroral dose of 4.5 mg/kg; assay type: functional, Stomach; details: route oral; procedure, shortened: as §3
[6] = tested on: Rattus norvegicus; test: Antiulcer activity by protection of restraint-induced gastric erosions in rats, by using the technique of Rossi was determined at peroral dose of 30 mg/kg; assay type: functional, Stomach; details: route oral; procedure, shortened: as §3
[7] = organism: Rattus norvegicus; test: Antisecretory activity against histamine stimulated gastric acid secretion in Shay rats expressed as ED50 value ranges from (2.5-12.1); assay type: functional; details: Stomach; procedure, shortened: as §1
[8] = tested on: Rattus norvegicus; test: Antisecretory activity against histamine stimulated gastric acid secretion in Shay rats by peroral administration of 30 mg /kg was determined :activity not statistically significant; assay type: functional; details: Stomach, po; procedure, shortened: as §2
[9] = organism: Rattus norvegicus; test: Antisecretory activity against histamine stimulated gastric acid secretion in Shay rats expressed as ED50 value ranges from (0.6-3.8); assay type: functional; details: Stomach; procedure, shortened: as §1
[10] = tested on: Rattus norvegicus; test: Antisecretory activity against histamine stimulated gastric acid secretion in Shay rats by peroral administration of 30 mg /kg was determined; assay type: functional; details: Stomach, po; procedure, shortened: as §2
[11] = organism: Rattus norvegicus; test: Antisecretory activity against histamine stimulated gastric acid secretion in Shay rats expressed as ED50 value ranges from (1.3-7.1); assay type: functional; details: Stomach; procedure, shortened: as §1
[12] = organism: Rattus norvegicus; test: animal or person; details: Stomach
[13] = tested on: Rattus norvegicus; test: Antiulcer activity by protection of restraint-induced gastric erosions in rats, by using the technique of Rossi was determined at peroral dose of 10 mg/kg; assay type: functional, Stomach; details: route oral; procedure, shortened: as §3
[14] = organism: Rattus norvegicus; test: Antisecretory activity against histamine stimulated gastric acid secretion in Shay rats expressed as ED50; value ranges from (1.0-6.5); assay type: functional; details: Stomach; procedure, shortened: as §1
[15] = organism: Rattus norvegicus; test: Antisecretory activity against histamine stimulated gastric acid secretion in Shay rats expressed as ED50 value ranges from (1.7-17.4); assay type: functional; details: Stomach; procedure, shortened: as §1
[16] = organism: Rattus norvegicus; test: Antisecretory activity against histamine stimulated gastric acid secretion in Shay rats expressed as ED50 value ranges from (1-2.6); assay type: functional; details: Stomach; procedure, shortened: as §1
[17] = organism: Rattus norvegicus; test: Antisecretory activity against histamine stimulated gastric acid secretion in Shay rats expressed as ED50 value ranges from (2.7-12.3); assay type: functional; details: Stomach; procedure, shortened: as §1
[18] = organism: Rattus norvegicus; test: Antisecretory activity against histamine stimulated gastric acid secretion in Shay rats expressed as ED50 value ranges from (0.8-2.8); assay type: functional; details: Stomach; procedure, shortened: as §1
[19] = organism: Rattus norvegicus; test: Antisecretory activity against histamine stimulated gastric acid secretion in Shay rats expressed as ED50 value ranges from (0.1-1.3); assay type: functional; details: Stomach; procedure, shortened: as §1
[20] = organism: Rattus norvegicus; test: Antiulcer activity against histamine stimulated gastric acid secretion in Shay rats expressed as ED50; assay type: functional; details: Stomach
[21] = tested on: Rattus norvegicus; test: Antiulcer activity by protection of restraint-induced gastric erosions in rats, by using the technique of Rossi was determined at peroral dose of 5 mg/kg; assay type: functional, Stomach; details: route oral; procedure, shortened: as §3
[22] = organism: Rattus norvegicus; test: Antisecretory activity against histamine stimulated gastric acid secretion in Shay rats expressed as ED50; value ranges from (0.5-2); assay type: functional; details: Stomach; procedure, shortened: as §1
[23] = organism: Rattus norvegicus; test: Antiulcer activity by protection of restraint-induced gastric erosions in rats, by using the technique of Rossi was determined at peroral dose of; assay type: functional, Stomach; procedure, shortened: as §3
[24] = organism: Rattus norvegicus; test: Antisecretory activity against histamine stimulated gastric acid secretion in Shay rats expressed as ED50; value ranges from(0.5-22.3).; assay type: functional; details: Stomach; procedure, shortened: as §1

CN(C)CCC/N=C(\S)C1(c2ccccn2)CCCS1 (centres undefined)
ED50 [1]: > 30 mg/kg | inhibition in vivo at 30 mg/kg [2]: 0% | Protection [3]: 0%

S=C(N1CCCCC1)C1(c2ccccn2)CCCS1 (centres undefined)
inhibition in vivo at 30 mg/kg [2]: 30% | Protection [3]: 83%

C=CCNC(=S)C1(c2ccccn2)CCCS1 (centres undefined)
ED50 [1]: > 30 mg/kg | inhibition in vivo at 30 mg/kg [2]: 20% | Protection [3]: 0%

C/N=C(\S)C1(c2ccccn2)CCCO1 (centres undefined)
ED50 [4]: 0.5 mg/kg | Protection [5]: 66%

CCCC/N=C(\S)C1(c2ccccn2)CCCS1 (centres undefined)
Protection [6]: 100% | ED50 [7]: 5.5 mg/kg

S=C(Nc1ccccc1)C1(c2ccccn2)CCCS1 (centres undefined)
ED50 [1]: > 30 mg/kg | inhibition in vivo at 30 mg/kg [8]: 0%

Cc1cnc2c(c1)CCCC2C(N)=S (centres undefined) [TIQUINAMIDE]
ED50 [9]: 1.6 mg/kg

C/N=C(\S)C1(c2cnccn2)CCCS1 (centres undefined)
ED50 [1]: > 30 mg/kg | inhibition in vivo at 30 mg/kg [10]: 38% | Protection [3]: 100%

C/N=C(\S)C1(c2ccc3ccccc3n2)CCCS1 (centres undefined)
ED50 [11]: 3 mg/kg | Protection [3]: 100%

CN/C(=N\CCSCc1nc[nH]c1C)NC#N [CIMETIDINE]
ED50 [12]: 30 mg/kg | Protection [3]: 50%

S=C(N1CCOCC1)C1(c2ccccn2)CCCS1 (centres undefined)
ED50 [1]: ≤ 30 mg/kg | inhibition in vivo at 30 mg/kg [10]: 54% | Protection [3]: 83%

C/N=C(\S)C1(c2ccccn2)CCCCS1 (centres undefined)
Protection [13]: 100% | ED50 [14]: 2.6 mg/kg

N=C(S)C(c1ccccc1)c1ccccn1 (centres undefined)
ED50 [15]: 5.5 mg/kg

CC/N=C(\S)C1(c2ccccn2)CCCS1 (centres undefined)
ED50 [16]: 1.6 mg/kg | Protection [13]: 50%

CN(C)CC/N=C(\S)C1(c2ccccn2)CCCS1 (centres undefined)
ED50 [1]: > 30 mg/kg | inhibition in vivo at 30 mg/kg [2]: 0% | Protection [3]: 16%

CN(C)C(=S)C1(c2ccccn2)CCCS1 (centres undefined)
ED50 [1]: < 30 mg/kg | inhibition in vivo at 30 mg/kg [10]: 74% | Protection [3]: 83%

C/N=C(\S)C1(c2ccc(C)cn2)CCCS1 (centres undefined)
Protection [13]: 60% | ED50 [17]: 5.7 mg/kg

CNC(=S)C1(c2cccc(C)n2)CCCS1 (centres undefined) [LUCARTAMIDE]
Protection [13]: 50% | ED50 [18]: 1.5 mg/kg

CNC(=S)C1(c2ccccn2)CCCS1 (centres undefined) [PICARTAMIDE]
ED50 [19]: 0.4 mg/kg | Protection [5]: 50% | ED50 [20]: 5.9 mg/kg

S=C(NCc1ccccc1)C1(c2ccccn2)CCCS1 (centres undefined)
ED50 [1]: ≤ 30 mg/kg | inhibition in vivo at 30 mg/kg [10]: 58% | Protection [3]: 100%

Cc1cccc(C2(C(=N)S)CCCS2)n1 (centres undefined)
ED50 [1]: < 30 mg/kg | inhibition in vivo at 30 mg/kg [10]: 71% | Protection [3]: 100%

CN1CCN(C(=S)C2(c3ccccn3)CCCS2)CC1 (centres undefined)
ED50 [1]: > 30 mg/kg | inhibition in vivo at 30 mg/kg [2]: 8% | Protection [3]: 0%

CCCCc1ccnc(C2(/C(S)=N/C)CCCS2)c1 (centres undefined)
ED50 [1]: < 30 mg/kg | inhibition in vivo at 30 mg/kg [10]: 78% | Protection [3]: 100%

C/N=C(\S)C1(c2ccccn2)OCCCS1 (centres undefined)
ED50 [1]: 1.6 mg/kg | Protection [21]: 50%

OCC/N=C(\S)C1(c2ccccn2)CCCS1 (centres undefined)
ED50 [1]: > 30 mg/kg | inhibition in vivo at 30 mg/kg [2]: 25% | Protection [3]: 16%

C/N=C(\S)C1(c2cc(C)ccn2)CCCS1 (centres undefined)
Protection [13]: 83% | ED50 [22]: 1 mg/kg

CCCCCCCCCCCC/N=C(\S)C1(c2ccccn2)CCCS1 (centres undefined)
ED50 [1]: > 30 mg/kg | inhibition in vivo at 30 mg/kg [10]: 0% | Protection [23]: 0%

CCCCCCC/N=C(\S)C1(c2ccccn2)CCCS1 (centres undefined)
ED50 [1]: > 30 mg/kg | inhibition in vivo at 30 mg/kg [10]: 0% | Protection [3]: 33%

C/N=C(\S)C1(c2cccnn2)CCCS1 (centres undefined)
Protection [3]: 100%

NC(=S)C1(c2ccccn2)SCCCS1
ED50 [1]: 2.8 mg/kg | Protection [3]: 100%

NC(=S)C1(c2ccccn2)CCCS1 (centres undefined)
ED50 [24]: 3.2 mg/kg | Protection [3]: 100%

N/N=C(\S)C1(c2ccccn2)CCCS1 (centres undefined)
ED50 [1]: > 30 mg/kg | inhibition in vivo at 30 mg/kg [2]: 0% | Protection [3]: 0%

C/N=C(\S)C1(c2cccnc2)CCCS1 (centres undefined)
ED50 [1]: ≥ 30 mg/kg | inhibition in vivo at 30 mg/kg [10]: 49% | Protection [3]: 100%

C/N=C(\S)C1(c2ccncc2)CCCS1 (centres undefined)
ED50 [1]: ≤ 30 mg/kg | inhibition in vivo at 30 mg/kg [10]: 53% | Protection [3]: 83%

C/N=C(\S)C1(c2ccccn2)SCCCS1
ED50 [1]: 5.7 mg/kg | Protection [13]: 50%
